The nature of data set [1]: Inhibition of dog plasma kallikrein using fluorogenic H-Pro-Phe-Arg-AMC peptide as substrate preincubated for 15 mins followed by substrate addition measured by fluorescence-based assay. The settings on record: read-out: Ki(app).
A short description of data set [2]: Half life in human plasma at 4 uM measured up to 24 hrs by LC-MS/MS analysis. The format is ADME, cell-free. In a few lines:
(§1)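 Peptide from a 0.16 mM DMSO stock was added to human, rat or mouse plasma (final 4 μM) or to homogenized human vitreous (final 1 μM), with internal standard. Samples were incubated at 37 °C for up to 24 h and extracted with water/acetonitrile/methanol 1:3:3.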

The nature of data set [3]: Half life in mouse plasma at 4 uM measured up to 24 hrs by LC-MS/MS analysis. The format is ADME, cell-free. Summed up: as §1
A short description of data set [4]: Half life in rat plasma at 4 uM measured up to 24 hrs by LC-MS/MS analysis. It is filed as ADME, cell-free. In a few lines:
as §1

Data set [5] can be described thus: Half life in human vitreous humor at 1 uM measured up to 24 hrs by LC-MS/MS analysis. It is filed as ADME, tissue-based. Summed up:
as §1

The target of data set [6] is Kallikrein-1 (Homo sapiens, UniProt P06870). Kind of data set: Inhibition of recombinant human C-terminal His-tagged KLK1 (1 to 262 residues) expressed in HEK293 cells using fluorogenic PFR-AMC peptide as substrate by fluorescence based assay. In a few lines:
(§2)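 Human serine proteases were assayed with substrates and conditions set by each supplier's recommendations. Peptides were first screened at 50 μM. Where inhibition was detected, Ki was determined from activity across peptide concentrations using a tight-binding rate equation.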

Data set [7] addresses T1, Kallikrein-2 (Homo sapiens, UniProt P20151).
T1 sequence (P20151 whole entry): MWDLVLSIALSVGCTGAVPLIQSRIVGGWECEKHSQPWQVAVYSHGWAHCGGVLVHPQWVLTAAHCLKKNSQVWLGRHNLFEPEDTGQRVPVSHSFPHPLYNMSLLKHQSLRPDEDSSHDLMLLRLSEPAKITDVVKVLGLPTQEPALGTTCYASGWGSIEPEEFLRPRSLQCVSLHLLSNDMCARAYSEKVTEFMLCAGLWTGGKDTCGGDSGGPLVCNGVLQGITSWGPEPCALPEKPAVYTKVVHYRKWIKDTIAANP
Kind of data set: Inhibition of recombinant human C-terminal 10His-tagged KLK2 (1 to 261 residues) expressed in mouse NS0 cells using fluorogenic PFR-AMC peptide as substrate after 5 mins by fluorescence based assay. Summed up: as §2

Data set [8] has as its target T2, Kallikrein-5 (Homo sapiens, UniProt Q9Y337).
T2 sequence (Q9Y337 whole entry): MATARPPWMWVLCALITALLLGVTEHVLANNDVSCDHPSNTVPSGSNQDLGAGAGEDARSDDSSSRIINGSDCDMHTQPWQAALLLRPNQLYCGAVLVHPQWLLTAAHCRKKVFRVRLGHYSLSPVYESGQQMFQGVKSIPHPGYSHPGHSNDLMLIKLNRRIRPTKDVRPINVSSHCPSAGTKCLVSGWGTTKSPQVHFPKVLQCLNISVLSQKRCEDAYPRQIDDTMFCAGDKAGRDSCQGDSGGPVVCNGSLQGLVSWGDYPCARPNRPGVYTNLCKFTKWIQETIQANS
Description: Inhibition of recombinant human C-terminal 10His-tagged KLK5 (67 to 293 residues) expressed in mouse NS0 cells using fluorogenic Boc-VPR-AMC peptide as substrate after 5 mins by fluorescence based assay. In a few lines: as §2

For data set [9], the target named is Vitamin K-dependent protein C (Homo sapiens, UniProt P04070). Description: Inhibition of human activated protein C by fluorescence based assay. In a few lines:
as §2

Data set [10] concerns the target T3, Suppressor of tumorigenicity 14 protein (Homo sapiens, UniProt Q9Y5Y6).
T3 sequence (Q9Y5Y6 whole entry): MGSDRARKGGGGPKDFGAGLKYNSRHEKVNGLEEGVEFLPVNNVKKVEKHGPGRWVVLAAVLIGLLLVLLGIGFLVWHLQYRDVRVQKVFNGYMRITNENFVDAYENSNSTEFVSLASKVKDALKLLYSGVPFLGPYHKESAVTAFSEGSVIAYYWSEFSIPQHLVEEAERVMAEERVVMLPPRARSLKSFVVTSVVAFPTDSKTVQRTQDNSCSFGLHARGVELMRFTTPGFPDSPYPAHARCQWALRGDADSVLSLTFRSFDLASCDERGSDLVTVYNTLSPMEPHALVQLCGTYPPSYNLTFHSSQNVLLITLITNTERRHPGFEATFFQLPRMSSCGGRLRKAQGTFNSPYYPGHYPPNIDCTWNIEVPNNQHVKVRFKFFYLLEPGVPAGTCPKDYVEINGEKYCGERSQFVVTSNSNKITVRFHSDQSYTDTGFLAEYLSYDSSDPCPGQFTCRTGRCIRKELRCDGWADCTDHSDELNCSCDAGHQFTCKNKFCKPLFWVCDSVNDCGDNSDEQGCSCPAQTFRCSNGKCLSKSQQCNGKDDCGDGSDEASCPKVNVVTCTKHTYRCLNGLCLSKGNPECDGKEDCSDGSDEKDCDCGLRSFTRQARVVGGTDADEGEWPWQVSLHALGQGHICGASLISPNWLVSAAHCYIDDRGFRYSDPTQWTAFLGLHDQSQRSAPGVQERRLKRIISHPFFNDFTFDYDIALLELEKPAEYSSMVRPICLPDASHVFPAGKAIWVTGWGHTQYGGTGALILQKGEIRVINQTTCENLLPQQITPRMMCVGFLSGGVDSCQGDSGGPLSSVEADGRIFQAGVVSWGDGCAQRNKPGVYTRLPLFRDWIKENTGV
Kind of data set: Inhibition of recombinant human N-terminal 6His-tagged matriptase catalytic domain (596 to 855 residues) expressed in Escherichia coli using fluorogenic Boc-QAR-AMC peptide as substrate after 5 mins by fluorescence based assay. Summed up:
(§3)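 Panel of human serine proteases. Substrates and assay conditions followed each supplier's recommendations. Peptides were first screened at 50 μM. Where inhibition was detectable, hydrolytic activity was measured across a range of peptide concentrations. Ki was obtained by fitting to the tight-binding inhibitor rate equation.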

Data set [11] is described as follows: Volume of distribution at steady state in Sprague-Dawley rat at 5 mg/kg, iv measured up to 240 mins post dose by LC-MS/MS analysis. The format is ADME, organism-based. The settings on record: in vivo, read-out: Vdss. In a few lines:
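Male Sprague-Dawley rats, 2 per group, given 5 mg/kg intravenously. Blood sampled through tail-vein cannulae at 5, 10, 20, 30, 60, 120, 180 and 240 min into EDTA tubes and spun to plasma.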

Data set [12] has as its target T4, Cathepsin G (Homo sapiens, UniProt P08311).
T4 sequence (P08311 whole entry): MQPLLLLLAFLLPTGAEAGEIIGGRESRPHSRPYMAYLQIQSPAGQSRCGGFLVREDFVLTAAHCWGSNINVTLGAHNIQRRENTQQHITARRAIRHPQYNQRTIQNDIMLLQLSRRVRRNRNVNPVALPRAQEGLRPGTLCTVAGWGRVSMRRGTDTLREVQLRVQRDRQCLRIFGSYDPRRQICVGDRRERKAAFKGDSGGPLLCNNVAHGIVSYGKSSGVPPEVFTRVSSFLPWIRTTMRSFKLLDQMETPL
Kind of data set: Inhibition of recombinant human Cathepsin-G. In a few lines: as §3

Data set [13] concerns the target Coagulation factor X (Homo sapiens, UniProt P00742). Kind of data set: Inhibition of recombinant human C-terminal 10His-tagged factor Xa (24 to 488 residues) expressed in baculovirus derived insect sf21 cells using fluorogenic Mca-RPKPVE-Nval-WRK(Dnp)-NH2 peptide as substrate by fluorescence based assay. In a few lines: as §2

Experimental findings from ChEMBL document CHEMBL4033799, “Stable and Long-Lasting, Novel Bicyclic Peptide Plasma Kallikrein Inhibitors for the Treatment of Diabetic Macular Edema” (J Med Chem, 2018) are described below.

Where only a bound is given, the exact number is not on record here.

One may read the half-life as the time needed for the level to fall by half in the phase considered.

As for `CC(=O)N[C@H]1CSCc2cc3cc(c2)CSC[C@H](NC(=O)[C@H](CCCCNC(=N)N)NC(=O)[C@H](Cc2ccc(O)cc2)NC(=O)[C@@H]2CCN2C(=O)[C@H](Cc2ccccc2)NC(=O)[C@H](CO)NC1=O)C(=O)N[C@@H](C)CN[C@@H](Cc1cnc[nH]1)C(=O)N[C@@H](CCC(N)=O)C(=O)N[C@@H](CC(=O)O)C(=O)N[C@@H](CC(C)C)C(=O)N[C@H](C(=O)O)CSC3`, the Ki is 0.08 µM in data set [1]; more than 50 µM in data set [6] (hek293); 10 µM in data set [7]; more than 50 µM in data set [8]; more than 50 µM in data set [9]; 50 µM in data set [10]. Also, the half-life at 4 µM in data set [2], in data set [3] and in data set [4] was more than 24 h each time. In addition, the half-life at 1 µM in [5] is more than 24 h. The Vd in data set [11] turned out to be 0.44 L/kg.
In the case of `CC[C@H](C)[C@@H]1NC(=O)[C@H](CC(=O)O)NC(=O)[C@@H]2CCCN2C(=O)[C@H](Cc2ccc(O)cc2)NC(=O)[C@H](Cc2ccc(O)cc2)NC(=O)[C@H](C(C)C)NC(=O)[C@@H]2CSCc3cc(cc(c3)CSC[C@@H](C(=O)N[C@@H](C)C(=O)N(C)CC(=O)N(C)CC(=O)N(C)CC(=O)N[C@H](CCCNC(=N)N)C(=O)N[C@H](CCCNC(=N)N)C(=O)O)NC1=O)CSC[C@H](NC(C)=O)C(=O)N[C@@H](CO)C(=O)N[C@@H](Cc1ccccc1)C(=O)N1CCC1C(=O)N[C@@H](Cc1ccc(O)cc1)C(=O)N[C@@H](CCCCNC(=N)N)C(=O)N2` (some centres not stated), the Ki was 0.022 µM in [1]; 50 µM in data set [6]; 10 µM in [7]; 0.8 µM in [8]; more than 50 µM in data set [12]; 23 µM in data set [13]. In addition, the results for the Ki in data set [9] and in data set [10] were more than 50 µM and 15 µM, respectively.
Consider `CC(=O)N[C@H]1CSCc2cc3cc(c2)CSC[C@H](C(=O)N[C@@H](C)C(=O)N(C)CC(=O)N(C)CC(=O)N(C)CC(=O)N[C@H](CCCNC(=N)N)C(=O)N[C@H](CCCNC(=N)N)C(=O)O)NC(=O)[C@H](CC(C)C)NC(=O)[C@@H]2CCCN2C(=O)[C@H](C)NC(=O)[C@H](CC(=O)O)NC(=O)[C@H](Cc2c[nH]c4ccccc24)NC(=O)[C@@H]2CCCN2C(=O)[C@H](CSC3)NC(=O)[C@H](Cc2c[nH]c3ccccc23)NC(=O)[C@@H]2CCCN2C(=O)[C@H](CC(N)=O)NC(=O)[C@H](Cc2c[nH]c3ccccc23)NC(=O)[C@H]([C@@H](C)O)NC(=O)[C@H](CC(N)=O)NC1=O`, for which the Ki in [1] is 0.5 µM; in data set [6] (hek293), more than 50 µM; in data set [7] it was more than 50 µM; in data set [8], 50 µM; in [12] it was more than 50 µM; in [13], more than 50 µM. In addition, the Ki in [9] was more than 50 µM; in data set [10] it was 40 µM. The half-life at 4 µM in data set [2], in data set [3] and in data set [4] was more than 24 h throughout. This compound also yielded a half-life at 1 µM in [5] of more than 24 h. The Vd in data set [11] stood at 0.93 L/kg.
